# In ChEMBL document CHEMBL3124806, “Imidazopyridine-fused [1,3]-diazepinones: synthesis and antiproliferative activity” (Eur J Med Chem, 2014):
# What was measured:
# [1] = tested on: HL-60(TB); test: Cytotoxicity against human HL-60(TB) cells assessed as cell growth at 10 uM after 48 hrs by SRB assay relative to untreated control; type: functional; conditions: HL-60, 48 h, read-out: Activity
# Procedure, shortened: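 NCI-60 human tumour cell line panel; a single 10 µM concentration was added to the cultures and incubated 48 h. Endpoint was sulforhodamine B protein-binding dye read spectrophotometrically, with growth reported as percent of untreated control cells.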
# [2] = tested on: NCI-H226; test: Cytotoxicity against human NCI-H226 cells assessed as cell growth at 10 uM after 48 hrs by SRB assay relative to untreated control; type: functional; conditions: NCI-H226, 48 h, read-out: Activity
# Procedure, shortened: (§1)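 NCI-60 one-dose screen: each agent added at 10 µM, cultures incubated 48 h. Endpoint by sulforhodamine B protein-binding dye read spectrophotometrically; growth expressed as percent of untreated control cells.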
# [3] = tested on: M14; test: Cytotoxicity against human M14 cells assessed as cell growth at 10 uM after 48 hrs by SRB assay relative to untreated control; type: functional; conditions: M14, 48 h, read-out: Activity
# Procedure, shortened: (§2)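 NCI-60 panel screen at a single concentration of 10 μM with 48 h incubation. Cell density measured by sulforhodamine B protein-binding dye and read spectrophotometrically. Growth expressed as percent of untreated control cells.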
# [4] = tested on: SK-MEL-28; test: Cytotoxicity against human SK-MEL-28 cells assessed as cell growth at 10 uM after 48 hrs by SRB assay relative to untreated control; type: functional; conditions: SK-MEL-28, 48 h, read-out: Activity
# Procedure, shortened: (§3)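 NCI-60 single-dose screen. Compounds were added to the cultures at 10 μM and incubated for 48 h. The end point was sulforhodamine B protein staining read spectrophotometrically. Growth is reported as percent of untreated control cells.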
# [5] = tested on: RPMI-8226; test: Cytotoxicity against human RPMI8226 cells assessed as cell growth at 10 uM after 48 hrs by SRB assay relative to untreated control; type: functional; conditions: RPMI-8226, 48 h, read-out: Activity; procedure, shortened: as §1
# [6] = tested on: HCC 2998; test: Cytotoxicity against human HCC2998 cells assessed as cell growth at 10 uM after 48 hrs by SRB assay relative to untreated control; type: functional; conditions: HCC 2998, 48 h, read-out: Activity; procedure, shortened: as §2
# [7] = tested on: ACHN; test: Cytotoxicity against human ACHN cells assessed as cell growth at 10 uM after 48 hrs by SRB assay relative to untreated control; type: functional; conditions: read-out: Activity; procedure, shortened: as §2
# [8] = tested on: SN12C; test: Cytotoxicity against human SN12C cells assessed as cell growth at 10 uM after 48 hrs by SRB assay relative to untreated control; type: functional; conditions: read-out: Activity; procedure, shortened: as §3
# [9] = tested on: MDA-MB-435; test: Cytotoxicity against human MDA-MB-435 cells assessed as cell growth at 10 uM after 48 hrs by SRB assay relative to untreated control; type: functional; conditions: MDA-MB-435, 48 h, read-out: Activity; procedure, shortened: as §1
# [10] = tested on: OVCAR-8; test: Cytotoxicity against human OVCAR8 cells assessed as cell growth at 10 uM after 48 hrs by SRB assay relative to untreated control; type: functional; conditions: OVCAR-8, 48 h, read-out: Activity; procedure, shortened: as §1
# [11] = tested on: SNB-19; test: Cytotoxicity against human SNB19 cells assessed as cell growth at 10 uM after 48 hrs by SRB assay relative to untreated control; type: functional; conditions: SNB-19, 48 h, read-out: Activity; procedure, shortened: as §3
# [12] = tested on: NCI-H522; test: Cytotoxicity against human NCI-H522 cells assessed as cell growth at 10 uM after 48 hrs by SRB assay relative to untreated control; type: functional; conditions: NCI-H522, 48 h, read-out: Activity; procedure, shortened: as §1
# [13] = tested on: HT-29; test: Cytotoxicity against human HT-29 cells assessed as cell growth at 10 uM after 48 hrs by SRB assay relative to untreated control; type: functional; conditions: HT-29, 48 h, read-out: Activity; procedure, shortened: as §2
# [14] = organism: Ovis aries; test: Inhibition of sheep brain tubulin polymerization at 100 uM after 40 mins by DAPI staining-based fluorescence assay
# Procedure, shortened: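 Microtubular protein was purified from sheep brain by two assembly/disassembly cycles (37 °C/0 °C) in MES buffer (100 mM MES pH 6.6, 1 mM EGTA, 0.5 mM MgCl₂). Compound in DMSO was added to 10 µM tubulin with 10 µM DAPI and incubated 40 min at RT. GTP (1 mM) was then added, and assembly was followed by DAPI fluorescence at 37 °C.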
# [15] = tested on: SK-MEL-5; test: Cytotoxicity against human SK-MEL-5 cells assessed as cell growth at 10 uM after 48 hrs by SRB assay relative to untreated control; type: functional; conditions: SK-MEL-5, 48 h, read-out: Activity; procedure, shortened: as §3
# [16] = tested on: TK-10; test: Cytotoxicity against human TK10 cells assessed as cell growth at 10 uM after 48 hrs by SRB assay relative to untreated control; type: functional; conditions: TK-10, 48 h, read-out: Activity; procedure, shortened: as §3
# [17] = tested on: SF-539; test: Cytotoxicity against human SF539 cells assessed as cell growth at 10 uM after 48 hrs by SRB assay relative to untreated control; type: functional; conditions: SF-539, 48 h, read-out: Activity; procedure, shortened: as §1
# [18] = tested on: SK-MEL-2; test: Cytotoxicity against human SK-MEL-2 cells assessed as cell growth at 10 uM after 48 hrs by SRB assay relative to untreated control; type: functional; conditions: SK-MEL-2, 48 h, read-out: Activity; procedure, shortened: as §1
# [19] = tested on: MCF7; test: Cytotoxicity against human MCF7 cells assessed as cell growth at 10 uM after 48 hrs by SRB assay relative to untreated control; type: functional; conditions: MCF7, 48 h, read-out: Activity; procedure, shortened: as §2
# [20] = tested on: CAKI-1; test: Cytotoxicity against human Caki1 cells assessed as cell growth at 10 uM after 48 hrs by SRB assay relative to untreated control; type: functional; conditions: CAKI-1, 48 h, read-out: Activity; procedure, shortened: as §2
# [21] = tested on: NCI-H460; test: Cytotoxicity against human NCI-H460 cells assessed as cell growth at 10 uM after 48 hrs by SRB assay relative to untreated control; type: functional; conditions: NCI-H460, 48 h, read-out: Activity; procedure, shortened: as §1
# [22] = tested on: MDA-MB-468; test: Cytotoxicity against human MDA-MB-468 cells assessed as cell growth at 10 uM after 48 hrs by SRB assay relative to untreated control; type: functional; conditions: MDA-MB-468, 48 h, read-out: Activity; procedure, shortened: as §1
# [23] = tested on: MDA-MB-231; test: Cytotoxicity against human MDA-MB-231 cells assessed as cell growth at 10 uM after 48 hrs by SRB assay relative to untreated control; type: functional; conditions: MDA-MB-231, 48 h, read-out: Activity; procedure, shortened: as §1
# [24] = tested on: CCRF-CEM; test: Cytotoxicity against human CCRF-CEM cells assessed as cell growth at 10 uM after 48 hrs by SRB assay relative to untreated control; type: functional; conditions: read-out: Activity; procedure, shortened: as §2
# [25] = Cytotoxicity against human OVCAR5 cells assessed as cell growth at 10 uM after 48 hrs by SRB assay relative to untreated control; type: functional; conditions: OVCAR-5, 48 h, read-out: Activity; procedure, shortened: as §1
# [26] = Cytotoxicity against human UO31 cells assessed as cell growth at 10 uM after 48 hrs by SRB assay relative to untreated control; type: functional; conditions: UO-31, 48 h, read-out: Activity; procedure, shortened: as §3
# [27] = tested on: A549; test: Cytotoxicity against human A549 cells assessed as cell growth at 10 uM after 48 hrs by SRB assay relative to untreated control; type: functional; conditions: A549, 48 h, read-out: Activity; procedure, shortened: as §2
# [28] = tested on: IGROV-1; test: Cytotoxicity against human IGROV1 cells assessed as cell growth at 10 uM after 48 hrs by SRB assay relative to untreated control; type: functional; conditions: IGROV-1, 48 h, read-out: Activity; procedure, shortened: as §2
SMILES,growth at 10 µM [2],growth at 10 µM [3],growth at 10 µM [4],growth at 10 µM [5],growth at 10 µM [6],growth at 10 µM [7],growth at 10 µM [8],growth at 10 µM [9],growth at 10 µM [11],growth at 10 µM [12],growth at 10 µM [13],inhibition [14],growth at 10 µM [15],growth at 10 µM [16],growth at 10 µM [17],growth at 10 µM [18],growth at 10 µM [19],growth at 10 µM [20],growth at 10 µM [21],growth at 10 µM [22],other results
Cc1ccc(C2=Nc3nc4ccccn4c3C(=O)[C@H](C)N2)cc1,80.5%,87%,88.9%,88.6%,104%,81%,93.9%,25.7%,95.5%,66.5%,82.8%,16%,81.7%,96%,90%,69.5%,71.2%,86.1%,94.5%,91.1%,growth at 10 µM [1]: 87.5%; growth at 10 µM [10]: 93.8%; growth at 10 µM [23]: 79.7%; growth at 10 µM [24]: 85.2%; growth at 10 µM [25]: 94%; growth at 10 µM [26]: 45.9%; growth at 10 µM [27]: 92.9%; growth at 10 µM [28]: 70.9%
C[C@@H]1NC(c2ccc(N(C)C)cc2)=Nc2nc3ccccn3c2C1=O,77.5%,101%,113%,84.9%,103%,85.3%,102%,94.5%,95.2%,79.4%,101%,55%,95.4%,86%,92.7%,88.6%,66%,89.7%,91.9%,72.3%,growth at 10 µM [1]: 89.6%; growth at 10 µM [10]: 88.2%; growth at 10 µM [23]: 78.9%; growth at 10 µM [24]: 88.7%; growth at 10 µM [25]: 90.5%; growth at 10 µM [26]: 53.7%; growth at 10 µM [27]: 103%; growth at 10 µM [28]: 84.8%
C[C@@H]1NC(c2ccc(Br)cc2)=Nc2nc3ccccn3c2C1=O,68.3%,31.8%,66.2%,94%,69%,69.2%,91.8%,-13%,82.6%,34.8%,17.5%,8%,31.9%,110%,74.7%,47.4%,20.9%,44.1%,32.5%,-0.5%,growth at 10 µM [10]: 72.5%; growth at 10 µM [23]: 52.7%; growth at 10 µM [24]: 79.4%; growth at 10 µM [25]: 82.4%; growth at 10 µM [26]: 62%; growth at 10 µM [27]: 54.7%; growth at 10 µM [28]: 43.1%
C[C@@H]1NC(c2ccccc2)=Nc2nc3ccccn3c2C1=O,88%,99.8%,113%,85.7%,90.9%,97.5%,112%,91.6%,106%,95.4%,113%,7%,99.2%,135%,108%,110%,67.2%,81.8%,104%,99.9%,growth at 10 µM [1]: 135%; growth at 10 µM [23]: 89.8%; growth at 10 µM [24]: 104%; growth at 10 µM [25]: 114%; growth at 10 µM [26]: 82.5%; growth at 10 µM [27]: 103%; growth at 10 µM [28]: 88.2%
